This note sets out measurements from ChEMBL document CHEMBL1121727, “Synthesis and biological activity of certain derivatives of oxazinomycin and related oxadiazole nucleosides” (J Med Chem, 1981).

In general, IC50 refers to the point on the concentration scale where inhibition reaches its midpoint. One may read the Inhibition as the share of the control response that was lost under treatment. Higher therefore signals a strong effect.

The subject of test [1] is P388. In words: Antitumor activity against leukemia P388 cells; Inactive. The class given is functional, cell-based. As to conditions: Mus musculus.
For test [2], the system named is L1210. The test can be described thus: Antitumor activity against L1210 cells; Inactive. The class given is functional, cell-based. Conditions: Mus musculus.
Test [3] concerns Human alphaherpesvirus 1. In words: In vitro antiviral activity against herpes simplex virus/1(HSV/1) expressed as viral rating (VR). The test is classed as functional. Summed up:
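Antiviral assay in KB cells against HSV type 1 over 1000 to 1 μg/mL. Inhibition of viral cytopathic effect was read after 72 h at 37 °C and scored as virus rating (VR). VR ≥ 0.5 was taken as moderate to definite activity. Ribavirin and acyclovir served as controls.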

For test [4], the system named is L1210. The test can be described thus: Antitumor activity against L1210 cells. The class given is functional, cell-based. As to conditions: Mus musculus.
Test [5] relates to L1210. In words: Inhibition of RNA, DNA, and protein synthesis in L1210 cells at 8*10e-7 M.
The subject of test [6] is HeLa. The test can be described thus: Antitumor activity against HeLa cells. The test is classed as functional, cell-based. As to conditions: Homo sapiens.
Test [7] deals with Human alphaherpesvirus 1. The test can be described thus: In vitro antiviral activity against herpes simplex virus/1(HSV/1) expressed as viral rating (VR); Inactive. The test is classed as functional, organism-based. The gist of the method:
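Tested in vitro in KB cells infected with HSV type 1 at 1000 to 1 μg/mL. Plates were incubated 72 h at 37 °C, and inhibition of viral cytopathic effect was scored as a virus rating (VR). VR ≥ 0.5 was taken as moderate to definite activity. Ribavirin and acyclovir served as controls.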

Calls of active or inactive are those of the source. The calls are words filed in the database; no cut-off is given here.

In the case of `O=c1[nH]c(=O)n(C2O[C@H](CO)[C@@H](O)[C@H]2O)o1` (some centres not stated), the outcome in test [1] and in test [2] was inactive. Moreover, the VR in test [3] was determined as 0.65.
As for `Nc1nc2c(ncn2COCCO)c(=O)[nH]1` [ACYCLOVIR], the VR in test [3] is reported as 1.4.
Regarding `O=c1[nH]c(=O)c([C@@H]2O[C@H](CO)[C@@H](O)[C@H]2O)co1`, the half-maximal inhibitory concentration (IC50) in test [4] is 300 nM; in test [6], 500 nM. The Inhibition in test [5] is given as 5%.
`O=c1nc2c(co1)[C@@H]1O[C@H](CO)[C@@H](O)[C@@H]1O2`: the outcome in test [1] and in test [2] was inactive.
On to `CC(=O)O[C@H]1C[C@H](c2coc(=O)[nH]c2=O)O[C@@H]1CO`, for which the outcome in test [1] and in test [2] was inactive.
As for `O=c1[nH]oc(=O)[nH]1`, the result in test [1] and in test [2] was inactive. Besides, the VR entry in test [7] is “inactive”.
`NC(=O)c1ncn([C@@H]2O[C@H](CO)[C@@H](O)[C@H]2O)n1` [RIBAVIRIN] displayed a VR in test [3] of 1.2.
Regarding `O=c1[nH]c(=O)c([C@@H]2O[C@H](COP(=O)(O)O)[C@@H](O)[C@H]2O)co1`, the outcome in test [1] and in test [2] was inactive.
Regarding `C[C@H]1OC(c2coc(=O)[nH]c2=O)[C@H](O)[C@@H]1O` (some centres not stated), the result in test [1] and in test [2] was inactive.
On to `O=c1[nH]c(=O)n([C@H]2C[C@H](O)[C@@H](CO)O2)o1`, for which the result in test [1] and in test [2] was inactive. In test [7], the VR entry is “inactive”.
